Compounds with a hit are over-represented: about 1.6% of the library has one in this group of screens.
DNMT1 block = inhibitors of human DNMT1 | P26358 | DNMT1 molecular beacon, Hinp1I cleavage, fluorescence | inhibition (reported as % activation of signal), % at 10 µM | 360,000 compounds, 0.83% hits | AID 588458; in the data active = inhibition above about 50%
STEP block = inhibitors of human striatal-enriched phosphatase STEP; recombinant STEP, OMFP fluorogenic substrate, fluorescence; inhibition, % at 20 µM; 360,000 compounds, 0.25% hits;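 active = inhibition at 20 µM, scaled per plate between control wells, above about 37%, limit read from the data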
Target sequence (P54829 whole entry, looked up): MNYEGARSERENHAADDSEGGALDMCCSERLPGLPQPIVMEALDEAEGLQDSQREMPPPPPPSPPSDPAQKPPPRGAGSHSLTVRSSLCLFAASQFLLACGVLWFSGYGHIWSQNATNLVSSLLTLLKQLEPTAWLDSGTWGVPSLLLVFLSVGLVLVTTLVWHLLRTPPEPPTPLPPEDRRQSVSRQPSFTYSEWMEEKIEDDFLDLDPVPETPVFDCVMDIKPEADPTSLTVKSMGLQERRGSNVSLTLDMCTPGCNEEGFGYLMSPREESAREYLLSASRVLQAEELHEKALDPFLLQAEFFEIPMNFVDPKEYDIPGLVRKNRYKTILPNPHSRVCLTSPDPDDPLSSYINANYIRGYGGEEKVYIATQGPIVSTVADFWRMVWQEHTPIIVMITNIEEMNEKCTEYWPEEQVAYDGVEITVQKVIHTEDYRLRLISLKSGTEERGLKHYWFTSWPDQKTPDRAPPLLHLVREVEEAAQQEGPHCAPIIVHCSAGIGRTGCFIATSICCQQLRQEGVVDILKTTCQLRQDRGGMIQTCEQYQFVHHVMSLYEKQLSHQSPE
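System: STEP (striatal-enriched tyrosine phosphatase) enzyme, cell-free; medium: Bis-Tris pH 6.0 buffer with DTT, detergent; dosing: 20 µM, 1% DMSO; times: reaction 20 min, ambient temperature; detection: fluorescence, 480/540 nm; read-out basis: normalized % inhibition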
F508del corr = CFTR F508del correction in bronchial cells; CFBE cells, YFP halide quenching; stimulated with forskolin plus potentiator P3; % fluorescence drop versus neutral controls; activity (quench increase), % at 7.58 µM; 350,000 compounds, 0.36% hits; AID 720511;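 active = mean added fluorescence quench of at least 8% versus neutral control, with both replicates also reaching 8%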;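 also: cells transiently co-express mutant CFTR-F508del with the halide-sensitive YFP; corrector assay measuring rescue of mutant channel to the surface after 24 h compound exposure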
Scp1 inh = inhibitors of human Scp-1 phosphatase | Q9GZU7 | Recombinant Scp1, phosphopeptide, malachite green phosphate absorbance | inhibition, % at 20 µM | 340,000 compounds, 0.88% hits | AID 493091;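 active = inhibition above about 50% at 20 µM, limit read from the data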
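Test system: SCP-1 phosphatase catalytic domain, residues 76-261; measured by: colorimetric phosphate reagent with accelerator and stabiliser, absorbance at 630 nm; timing: enzyme reaction 45 min at room temperature, colour 5 min, stabilisation 30 min; also added: Phosphorylated 17-residue peptide substrate; compound dosing: one concentration, 20 µM, with 1.0% DMSO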
LMPTP block = LMPTP (human) inhibition; 360,000 compounds, 0.22% hits; recombinant LMPTP-A, OMFP fluorogenic substrate, fluorescence intensity; inhibition, % at 20 µM; AID 651560; P24666;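 active = compounds that cut the enzyme signal by at least half of the control window in the single-dose screen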
Target sequence (P24666 whole entry, looked up): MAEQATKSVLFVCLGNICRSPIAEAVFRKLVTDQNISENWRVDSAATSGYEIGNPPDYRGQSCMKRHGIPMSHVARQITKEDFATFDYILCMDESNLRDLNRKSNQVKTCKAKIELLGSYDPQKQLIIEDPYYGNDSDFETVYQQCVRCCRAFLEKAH
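test system = LMPTP-A | amount = 0.625 nM LMPTP-A final | reagent = fluorogenic phosphatase substrate OMFP at 400 µM final | incubation = 50 min at room temperature | benchmarks = no-enzyme low control, uninhibited high control | medium = Bis-Tris pH 6.0, DTT, detergent | signal = fluorescence intensity of OMFP turnover product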
SUMO1-SIM PPI = SUMO1-SIM interaction modulation; SUMO1 binding to a labelled peptide, TR-FRET, 1 h; P63165; 360,000 compounds, 0.33% hits; inhibition, % at 20 µM; in the data active = inhibition above about 37%
Scp-1 conf = confirmation of human Scp-1 phosphatase inhibitors; recombinant SCP-1 catalytic domain, phosphate release, malachite green absorbance; inhibition, % at 20 µM; 2,500 compounds, 61% hits; shares compounds with Scp1 inh
MG interference = colorimetric interference in Scp-1 counter-screen; shares compounds with Scp1 inh; AID 540313; apparent inhibition (interference), % at 20 µM; 2,500 tested, under 10 active; Colorimetric interference counterscreen, malachite green absorbance 630 nm;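 also: compounds added after enzyme reaction finished so only phosphate colour detection is probed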
Scp-1 Tm shift = Scp-1 (human) binding by thermal shift | Recombinant SCP1, Sypro Orange thermal shift Tm | thermal shift relative to vanadate control, % at 40 µM | shares compounds with Scp1 inh | 1,500 compounds, 25% hits;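 active = substances whose mean melting-temperature shift, as a percentage of the reference inhibitor's shift, reaches about 5.3%, limit read from the data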
Numbers stand for hits; 0 = inactive; - = no result shown; ! = a repeat was not active.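 The calls were made as follows, unless noted: active = inhibition of at least 30% at 20 µM; inactive = the rest.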

SMILES	DNMT1 block	STEP block	F508del corr	Scp1 inh	LMPTP block	SUMO1-SIM PPI	Scp-1 conf	MG interference	others
CC(C)c1ccc(-c2c(C#N)c(N)nc3c2CCCCC3)cc1	0	0	-	99.6	0	0	0	0
Cc1cccc(NCc2ccc(N(C)C)cc2)n1	60	0	0	0	0	0	-	-
CC(C)NC(=O)Nc1cccc2c1O[C@@H](CN(C)S(=O)(=O)c1cccs1)[C@@H](C)CN([C@@H](C)CO)C2=O	-	-	0	-	-	-	-	-
C[C@H](CO)N1C[C@H](C)[C@H](CN(C)S(=O)(=O)c2ccc(Cl)cc2)Oc2ccc(NC(=O)Nc3ccc4c(c3)OCO4)cc2C1=O	-	-	0	-	-	-	-	-
COc1ccc(CC(=O)Nc2nccs2)cc1OC	0	0	-	0	0	0	-	-
CCCCCCn1c(-c2ccco2)nc2oc3cc(OC)ccc3c(=O)c2c1=O	0	0	-	56	0	0	50	0	Scp-1 Tm shift=0
O=C1NC(=O)C(c2ccccc2)(c2ccccc2)N1	0	0	0	84.8!	0	0	0	0
C[C@H](CO)N1C[C@H](C)[C@@H](CN(C)C(=O)NC2CCCC2)Oc2ncc(-c3ccc(F)cc3)cc2C1=O	-	-	0	-	-	-	-	-
C=CCn1c(N)cc(=O)nc1SC(C)C(=O)Nc1cccc2ccccc12 (stereo not drawn)	0	0	-	0	0	0	0	0
C/C(=N\NC(=O)c1cc(Br)ccc1O)c1cccs1	0	0	0	66	0	0	69	0	Scp-1 Tm shift=0
COc1ccc(-c2nnc(Nc3ccc(S(=O)(=O)Nc4nccs4)cc3)c3ccccc23)cc1	0	0	0	0	0	44	-	-
CCc1nn(CC(=O)NC2CCN(Cc3ccccc3)CC2)c(=O)c2cc3cc(F)ccc3n12	0	0	0	0	0	0	-	-
O=C1CCCN1CCCNC(=S)Nc1ccccc1	0	0	0	0	0	0	0	0
O=C(COc1ccc2oc(-c3ccco3)cc(=O)c2c1)N1CCCCC1	0	0	0	59.5	0	0	44.1	0	Scp-1 Tm shift=0
O=C(Cn1ccc2ccccc2c1=O)NCCC(=O)Nc1cccnc1	0	0	-	60.4	0	0	0	0
Cn1nc(C(=O)Nc2ccc(-n3cnnn3)cc2)c2ccccc2c1=O	0	0	0	99	0	0	70	0	Scp-1 Tm shift=0
COc1ccc(S(=O)(=O)N(C)C[C@H]2OCCCC[C@@H](C)Oc3ccc(NC(=O)c4ccccc4)cc3C(=O)N([C@@H](C)CO)C[C@@H]2C)cc1	-	-	0	-	-	-	-	-
CNC(=O)C[C@H]1CC[C@H]2[C@@H](COC[C@@H](O)CN2S(=O)(=O)c2ccc(Oc3ccccc3)cc2)O1	-	-	0	-	-	-	-	-
CCCc1cc(=O)oc2cc(OCC(=O)NC(Cc3c[nH]c4ccc(O)cc34)C(=O)O)c(Cl)cc12 (stereo not drawn)	0	0	0	55	0	0	51	0	Scp-1 Tm shift=11
CC(=O)c1sc(NC(=O)C2CC(=O)N(Cc3ccccc3)C2)nc1-c1ccccc1 (stereo not drawn)	0	0	0	0	0	0	0	0
Cc1cccc(C)c1NC(=S)NCCCN1CCCC1=O	0	0	-	0	0	0	0	0
C[C@H](CO)N1C[C@H](C)[C@@H](CN(C)CC2CC2)Oc2c(NC(=O)c3cnccn3)cccc2C1=O	-	-	0	-	-	-	-	-
Cc1c(/C(O)=C2/C(=O)C(=O)N(CCN3CCOCC3)C2c2ccco2)cnn1-c1ccccc1 (stereo not drawn)	0	0	0	0	0	0	0	0
O=C(N/N=C/c1ccc2c(c1)OCO2)c1sc2cccc(Cl)c2c1Cl	0	0	-	0	0	0	-	-
C[C@@H]1CC=C[C@@H]2[C@H]1C(=O)N(Cc1ccccc1)[C@H]2c1cccc(Br)c1	0	0	0	0	0	0	-	-
SMILES	DNMT1 block	STEP block	F508del corr	Scp1 inh	LMPTP block	SUMO1-SIM PPI	Scp-1 conf	MG interference	others
O=C1CC(=O)N(Cc2cccs2)C(=O)N1	0	0	-	0	0	0	-	-
Cn1cnc(S(=O)(=O)N2[C@@H]3CNC[C@H]2C3c2ccc(-c3ccc(F)cc3)cc2)c1 (stereo partly drawn)	-	-	0	-	-	-	-	-
C[C@@H]1CN([C@H](C)CO)C(=O)c2cc(NS(C)(=O)=O)ccc2O[C@@H]1CN(C)CC1CC1	-	-	0	-	-	-	-	-
Cc1cc(C)c(C)c(OCCn2ccnc2)c1	0	0	0	0	0	0	-	-
NC(=O)c1ccc(NC(=O)COc2ccc(-n3cnnn3)cc2)cc1	0	0	0	0	0	0	-	-
COc1ccc(NS(=O)(=O)c2ccc3c(c2)[C@H]2C=CC[C@H]2[C@@H](c2ccc(C(=O)O)cc2)N3)cc1	86.6	0	0	0	0	52.9	-	-
N#C/C(=C\c1ccc(OC(=O)c2cccs2)cc1)c1nc2ccccc2[nH]1	0	0	-	52	0	0	83	0	Scp-1 Tm shift=0
NC(=O)COc1ccc(-n2cnnn2)cc1	0	0	0	68.3	0	0	52.2	0	Scp-1 Tm shift=0
COCC#Cc1cnc2c(c1)C(=O)N([C@@H](C)CO)C[C@@H](C)[C@H](CN(C)C(=O)c1cccc(F)c1)O2	-	-	0	-	-	-	-	-
Cc1ccc(-c2ccc(C(=O)Nc3ccccc3)o2)c2ccccc12	0	0	0	0	0	0	-	-
CC(=O)N1CCc2c(sc(NC(=O)C3CC3)c2-c2nc3ccccc3s2)C1	0	0	0	0	0	0	-	-
COc1ccc(/C=N\NC(=O)c2ccc([N+](=O)[O-])c(C)c2)cc1COc1ccccc1C(N)=O	0	0	0	67	0	54	34	0	Scp-1 Tm shift=0
COc1ccc(CN2C[C@H](O)COC[C@@H]3O[C@@H](CC(=O)N4CCc5ccccc5C4)CC[C@H]32)cc1	-	-	0	-	-	-	-	-
CCOc1ccccc1OCCCC(=O)NNC(=O)c1ccc(F)cc1	0	0	0	58.7	0	0	0	0
O=C(Nc1cccc(-c2nc3ncccc3o2)c1)c1ccc2c(c1)OCO2	0	0	0	0	0	0	-	-
CC=Cc1ccc2n(c1=O)C[C@H]1[C@H](CO)[C@@H](C(=O)NCc3ccccc3)N(C)[C@@H]21 (mixture of isomers)	-	-	0	-	-	-	-	-
Cc1cccc(C)c1NC(=O)CN(C)C(=O)c1cccc(-n2cccc2)c1	0	0	0	68	0	0	46	0	Scp-1 Tm shift=0
O=C1C(=O)N(CCO)C(c2ccccc2)/C1=C(\O)c1ccccc1 (stereo not drawn)	0	0	0	57.4	0	0	0	0
